Structures are written as SMILES.

In this experiment the target is Cell division control protein 42 homolog (Homo sapiens) (UniProt P60953). The experiment in a line: Cdc42 GTP Bmax and Kd shifts – biochemical, nucleotide-depleted protein, Mg buffer, varying GTP, mechanism study for Ras-family GTPase inhibitor project, late-stage follow-up (AID 2372). As to conditions: GST-Cdc42 beads, BODIPY-GTP binding, flow cytometry. The method, boiled down: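 incubation = EDTA depletion 20 min at 30 °C, compound pre-incubation 2 min | material = GST-Cdc42 bound to glutathione beads, depleted of nucleotide | quantity = 4 µM GST-Cdc42 for bead loading | medium = buffer with 1 mM MgCl2, after 10 mM EDTA stripping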
Chain of Cell division control protein 42 homolog (Homo sapiens) (P60953 whole entry, looked up): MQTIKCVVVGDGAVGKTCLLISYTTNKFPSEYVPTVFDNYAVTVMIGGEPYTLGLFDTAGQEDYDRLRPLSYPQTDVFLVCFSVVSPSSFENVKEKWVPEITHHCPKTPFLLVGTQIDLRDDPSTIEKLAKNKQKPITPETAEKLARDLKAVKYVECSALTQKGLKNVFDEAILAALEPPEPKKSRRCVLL
(In general: Flow cytometry measures light scatter and fluorescence of single cells or particles in a stream.)

In the case of `COc1ccc(C2CC(c3ccccc3)=NN2c2ccc(S(N)(=O)=O)cc2)cc1` (configuration not stated), the Bmax with compound (at 10 µM, stronger effect = lower value) was 1540. The Kd of GTP with compound (measured here: GTP affinity with 10 uM compound) came out at 7.16 nM.

The record behind these values is PubChem BioAssay AID2372 (NMMLSC, 2010).
